Data reported in ChEMBL document CHEMBL3352518, “Synthesis and biological evaluation of pyridinone analogues as novel potent HIV-1 NNRTIs” (Bioorg Med Chem, 2015).

Biological target: Human immunodeficiency virus type 1 reverse transcriptase (Human immunodeficiency virus 1, UniProt Q72547)
Experiment: Inhibition of HIV-1 recombinant reverse transcriptase after 1 hr by streptavidinalkaline phosphatase reporter system
Conditions: not given
Outline: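 Highly purified recombinant HIV-1 RT with a poly(rA)/oligo(dT)15 homopolymer template. SA-ALP was added, then PNPP (1 mg/mL, pH 9.5) for 30 min at 37 °C, stopped with NaOH. IC50 is the mean of three experiments.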

SMILES | IC50 [µM]
O=c1[nH]c(CCc2ccccc2)cc(Sc2ccccc2)c1I | 20.3
O=c1[nH]c(CCc2ccccc2)cc(NC2CCCCC2)c1I | 15.2
CC1CCCCC1Nc1cc(CCc2ccccc2)[nH]c(=O)c1Br (stereo unspecified) | 0.68
O=c1[nH]c(CCc2ccccc2)cc(Nc2ccccc2)c1I | 8.14
O=c1[nH]c(CCc2ccccc2)cc(Oc2ccccc2)c1I | 0.29
O=c1[nH]c(CCc2ccccc2)cc(NC2CCCCC2)c1Br | 40.3
O=c1[nH]c(CCc2ccccc2)cc(Sc2ccccc2)c1Br | 57.1

Further lines, results first:

IC50 [µM] | SMILES
43.3 | O=c1[nH]c(CCc2ccccc2)cc(NC2CCCC2)c1Br
24 | O=c1[nH]c(CCc2ccccc2)cc(NC2CCCC2)c1I
15.2 | CN(C)c1c(Sc2ccccc2)cc(CCc2ccccc2)[nH]c1=O
16.9 | Cc1ccc(Sc2cc(CCc3ccccc3)[nH]c(=O)c2Br)cc1
0.089 | CC(C)c1c(Oc2ccccc2)cc(CCc2ccccc2)[nH]c1=O
0.093 | CC(C)c1c(Sc2ccccc2)cc(CCc2ccccc2)[nH]c1=O
11.3 | O=c1[nH]c(CCc2ccccc2)cc(Nc2ccccc2)c1Br
12 | Cc1ccc(Sc2cc(CCc3ccccc3)[nH]c(=O)c2I)cc1
0.42 | CC1CCCCC1Nc1cc(CCc2ccccc2)[nH]c(=O)c1I (stereo unspecified)

System: not listed separately
Experiment: Cytotoxicity against human TZM-bl cells after 3 days by XTT assay
Assay type: cell-based
Conditions: not given

SMILES | CC50 at 72 h [µM]
CC1CCCCC1Nc1cc(CCc2ccccc2)[nH]c(=O)c1Br (stereo unspecified) | 131
O=c1[nH]c(CCc2ccccc2)cc(Oc2ccccc2)c1I | 181
CC(C)c1c(Oc2ccccc2)cc(CCc2ccccc2)[nH]c1=O | 195
CC(C)c1c(Sc2ccccc2)cc(CCc2ccccc2)[nH]c1=O | 136
CC1CCCCC1Nc1cc(CCc2ccccc2)[nH]c(=O)c1I (stereo unspecified) | 50.2

System: not listed separately
Experiment: Selectivity index, ratio of CC50 for human TZM-bl cells to EC50 for wild-type HIV-1 SF33
Assay type: toxicity, cell-based
Conditions: read-out: Ratio CC50/EC50
Outline: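 SI is calculated as CC50 in TZM-bl cells divided by EC50 against HIV-1 SF33 infection.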

SMILES | selectivity ratio
CC1CCCCC1Nc1cc(CCc2ccccc2)[nH]c(=O)c1Br (stereo unspecified) | 9.6
O=c1[nH]c(CCc2ccccc2)cc(Oc2ccccc2)c1I | 1200
CC(C)c1c(Oc2ccccc2)cc(CCc2ccccc2)[nH]c1=O | 3470
CC(C)c1c(Sc2ccccc2)cc(CCc2ccccc2)[nH]c1=O | 998
CC1CCCCC1Nc1cc(CCc2ccccc2)[nH]c(=O)c1I (stereo unspecified) | 18.5

System: Human immunodeficiency virus 1
Experiment: Antiviral activity against wild-type HIV-1 SF33 infected in human TZM-bl cells after 7 days by ELISA
Assay type: functional, organism-based
Conditions: Human immunodeficiency virus 1, SF33, TZM-bl, 168 h
Outline: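 TZM-bl cells (4 × 10⁴/well) were infected with 200 TCID₅₀ of HIV-1 SF33 for 2 h at 37 °C. Serially diluted compounds were then added and incubation continued 7 days at 37 °C. p24 was measured by ELISA.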

SMILES | EC50 [µM]
CC1CCCCC1Nc1cc(CCc2ccccc2)[nH]c(=O)c1Br (stereo unspecified) | 13.7
O=c1[nH]c(CCc2ccccc2)cc(Oc2ccccc2)c1I | 0.15

Further lines, results first:

EC50 [µM] | SMILES
0.0563 | CC(C)c1c(Oc2ccccc2)cc(CCc2ccccc2)[nH]c1=O
0.136 | CC(C)c1c(Sc2ccccc2)cc(CCc2ccccc2)[nH]c1=O
2.71 | CC1CCCCC1Nc1cc(CCc2ccccc2)[nH]c(=O)c1I (stereo unspecified)
